{"source": "ChEMBL document CHEMBL1687912", "about": "“Sugar-based enantiomeric and conformationally constrained pyrrolo[2,1-c][1,4]-benzodiazepines as potential GABAA ligands” (J Med Chem, 2011)", "data": [{"species_on_record": "Rattus norvegicus", "assay": "Displacement of [3H]flunitrazepam from GABAA receptor in rat cortical membrane assessed as [3H]flunitrazepam binding at 100 uM after 90 mins by scintillation counting", "type": "cell membranes", "how_it_was_run": "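Rat frontal cortex membranes (sucrose homogenate, ultracentrifuged pellets in 50 mM Tris-HCl pH 7.4), 0.3 mg protein per tube, incubated 90 min at 4 °C with 1 nM [3H]flunitrazepam ± 100 μM test compound (final; benzyl-sugar analogues from ethanol stock). Nonspecific binding with 100 μM flumazenil. Rapid GF/B filtration, ice-cold buffer washes, scintillation counting; expressed as % specific binding; three independent experiments in triplicate.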", "units": {"Activity": "%"}, "values": [{"smiles": "CN1C(=O)[C@H]2C[C@@]3(CN2C(=O)c2cc(Br)ccc21)O[C@H](CO)[C@@H](O)[C@@H]3O", "Activity": 84.2}, {"smiles": "CN1C(=O)[C@H]2C[C@@]3(CN2C(=O)c2cc([N+](=O)[O-])ccc21)O[C@H](COCc1ccccc1)[C@@H](OCc1ccccc1)[C@@H]3OCc1ccccc1", "Activity": 74.9}, {"smiles": "CN1C(=O)[C@H]2CCCN2C(=O)c2cc([N+](=O)[O-])ccc21", "Activity": 80.2}, {"smiles": "Nc1ccc2c(c1)C(=O)N1C[C@]3(C[C@@H]1C(=O)N2)O[C@H](CO)[C@@H](O)[C@@H]3O", "Activity": 80.2}, {"smiles": "O=C1Nc2ccc([N+](=O)[O-])cc2C(=O)N2C[C@]3(C[C@H]12)O[C@H](COCc1ccccc1)[C@@H](OCc1ccccc1)[C@@H]3OCc1ccccc1", "Activity": 101}, {"smiles": "CN1C(=O)[C@H]2C[C@@]3(CN2C(=O)c2ccccc21)O[C@H](CO)[C@@H](O)[C@@H]3O", "Activity": 93}, {"smiles": "CN1C(=O)[C@H]2C[C@@]3(CN2C(=O)c2ccccc21)O[C@H](COCc1ccccc1)[C@@H](OCc1ccccc1)[C@@H]3OCc1ccccc1", "Activity": 96.4}, {"smiles": "CN1C(=O)[C@@H]2C[C@]3(CN2C(=O)c2ccccc21)O[C@@H](COCc1ccccc1)[C@H](OCc1ccccc1)[C@H]3OCc1ccccc1", "Activity": 106}, {"smiles": "CN1C(=O)[C@@H]2C[C@]3(CN2C(=O)c2cc([N+](=O)[O-])ccc21)O[C@@H](COCc1ccccc1)[C@H](OCc1ccccc1)[C@H]3OCc1ccccc1", "Activity": 82.8}, {"smiles": "O=C1Nc2ccccc2C(=O)N2CCC[C@@H]12", "Activity": 95.5}, {"smiles": "CN1C(=O)[C@@H]2C[C@]3(CN2C(=O)c2cc(Cl)ccc21)O[C@@H](COCc1ccccc1)[C@H](OCc1ccccc1)[C@H]3OCc1ccccc1", "Activity": 82.3}, {"smiles": "CN1C(=O)[C@H]2C[C@@]3(CN2C(=O)c2cc(Cl)ccc21)O[C@H](COCc1ccccc1)[C@@H](OCc1ccccc1)[C@@H]3OCc1ccccc1", "Activity": 92.9}, {"smiles": "CN1C(=O)[C@@H]2C[C@]3(CN2C(=O)c2cc(Br)ccc21)O[C@@H](CO)[C@H](O)[C@H]3O", "Activity": 82.2}, {"smiles": "O=C1Nc2ccc([N+](=O)[O-])cc2C(=O)N2C[C@@]3(C[C@@H]12)O[C@@H](COCc1ccccc1)[C@H](OCc1ccccc1)[C@H]3OCc1ccccc1", "Activity": 69.6}, {"smiles": "CN1C(=O)[C@H]2C[C@@]3(CN2C(=O)c2cc(Cl)ccc21)O[C@H](CO)[C@@H](O)[C@@H]3O", "Activity": 73.7}, {"smiles": "O=C1Nc2ccccc2C(=O)N2C[C@]3(C[C@H]12)O[C@H](COCc1ccccc1)[C@@H](OCc1ccccc1)[C@@H]3OCc1ccccc1", "Activity": 112}, {"smiles": "CN1C(=O)[C@H]2C[C@@]3(CN2C(=O)c2cc(Br)ccc21)O[C@H](COCc1ccccc1)[C@@H](OCc1ccccc1)[C@@H]3OCc1ccccc1", "Activity": 111}, {"smiles": "CN1C(=O)[C@H]2C[C@@]3(CN2C(=O)c2cc(N)ccc21)O[C@H](CO)[C@@H](O)[C@@H]3O", "Activity": 70.6}, {"smiles": "CN1C(=O)[C@@H]2C[C@]3(CN2C(=O)c2cc(N)ccc21)O[C@@H](CO)[C@H](O)[C@H]3O", "Activity": 83.5}, {"smiles": "CN1C(=O)[C@@H]2C[C@]3(CN2C(=O)c2cc(Br)ccc21)O[C@@H](COCc1ccccc1)[C@H](OCc1ccccc1)[C@H]3OCc1ccccc1", "Activity": 93.2}, {"smiles": "O=C1Nc2ccccc2C(=O)N2CCC[C@H]12", "Activity": 97}, {"smiles": "CN1C(=O)[C@@H]2C[C@]3(CN2C(=O)c2ccccc21)O[C@@H](CO)[C@H](O)[C@H]3O", "Activity": 112}, {"smiles": "CN1C(=O)[C@@H]2CCCN2C(=O)c2cc([N+](=O)[O-])ccc21", "Activity": 63.4}, {"smiles": "Nc1ccc2c(c1)C(=O)N1C[C@@]3(C[C@H]1C(=O)N2)O[C@@H](CO)[C@H](O)[C@H]3O", "Activity": 73.9}, {"smiles": "CN1C(=O)[C@@H]2C[C@]3(CN2C(=O)c2cc(Cl)ccc21)O[C@@H](CO)[C@H](O)[C@H]3O", "Activity": 77}, {"smiles": "O=C1Nc2ccccc2C(=O)N2C[C@@]3(C[C@@H]12)O[C@@H](CO)[C@H](O)[C@H]3O", "Activity": 110}, {"smiles": "O=C1Nc2ccccc2C(=O)N2C[C@@]3(C[C@@H]12)O[C@@H](COCc1ccccc1)[C@H](OCc1ccccc1)[C@H]3OCc1ccccc1", "Activity": 96.3}, {"smiles": "O=C1Nc2ccccc2C(=O)N2C[C@]3(C[C@H]12)O[C@H](CO)[C@@H](O)[C@@H]3O", "Activity": 78.2}]}]}
